Screens: PubChem BioAssay, Johns Hopkins Ion Channel Center
KCNK9 inh: blocks the human KCNK9 two-pore domain potassium channel; B-score at 10 µM; 1.2% of 310,000 active; HEK293 KCNK9, FluxOR thallium flux fluorescence; stronger effect = lower value; Q9NPC2;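 active = ratio B-score over 3 SD below the library mean, with starting fluorescence within 5 SD of its mean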;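 note: negative B-score means less thallium flux so channel inhibition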
Kir21 inh: inhibitors of mouse Kir2.1 inward-rectifier potassium channel | P35561 | HEK293-Kir2.1, FluxOR thallium flux fluorescence; stronger effect = lower value | B-score at 10 µM | 0.85% of 310,000 active;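 active = fluorescence ratio B-score at or below minus 3 SD of library scores, with starting-brightness B-score within 2 SD, cut at about -4.2 in these data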;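 note: channel flux triggered by added potassium and thallium sulfate stimulus; B-score of peak minus minimum fluorescence over baseline after thallium stimulus; more negative B-score means stronger Kir2.1 block with less thallium influx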
Target sequence (P35561 whole entry, looked up): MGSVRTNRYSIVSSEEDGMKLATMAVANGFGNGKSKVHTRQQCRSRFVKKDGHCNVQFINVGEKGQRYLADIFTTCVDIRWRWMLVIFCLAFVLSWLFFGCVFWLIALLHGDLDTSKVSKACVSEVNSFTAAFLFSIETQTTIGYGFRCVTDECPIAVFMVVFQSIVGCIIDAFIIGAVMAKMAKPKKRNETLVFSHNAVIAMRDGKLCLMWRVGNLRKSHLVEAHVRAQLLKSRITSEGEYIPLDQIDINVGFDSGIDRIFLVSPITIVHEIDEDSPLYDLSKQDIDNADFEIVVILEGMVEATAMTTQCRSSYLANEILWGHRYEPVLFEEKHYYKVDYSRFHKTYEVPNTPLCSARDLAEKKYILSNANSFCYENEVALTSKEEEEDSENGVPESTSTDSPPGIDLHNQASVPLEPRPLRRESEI
KCNQ1 act: human KCNQ1 channel potentiation or activation; CHO-K1 KCNQ1, thallium flux FluxOR fluorescence; stronger effect = higher value; B-score at 10 µM; 0.35% of 310,000 active; AID 2648;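 active = fluorescence ratio B-score, a plate-corrected score, at least three library SD, with initial intensity B-score within 5 SD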
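Medium – assay buffer, equal DMSO in all wells · Material – CHO-K1 cell line with stable KCNQ1 potassium channel expression · Signal – kinetic FluxOR thallium fluorescence, 10-s 1-Hz baseline, 110-s post-stimulus read · Compound – single concentration per compound, DMSO matched to controls · Schedule – 37 °C overnight plating, 90-min dark dye load, 20-min compound pretreatment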
KCNQ1 inh: human KCNQ1 channel inhibition; P51787; CHO-K1 KCNQ1, FluxOR thallium flux fluorescence; stronger effect = higher value; B-score at 10 µM; 1.3% of 310,000 active; AID 2642;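 active = compounds whose thallium flux B-score, printed positive for inhibition, exceeds three library SD while starting fluorescence stays within three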;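 note: channel opened by potassium depolarization with thallium stimulus after 20 min compound exposure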
hERG protect: hERG (human) protection from proarrhythmic block; activation (rescue from dofetilide block), less the hit threshold, % at 10 µM; 0.51% of 310,000 active; Q12809; CHO-hERG, FluxOR thallium flux, dofetilide IC70 present;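 active = activation above the mean of controls blocked by dofetilide plus 5 SD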;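 note: thallium influx through hERG after potassium depolarization seen as dye fluorescence rise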
KCNK3 inh: human KCNK3 channel inhibition, primary screen. O14649. CHO-KCNK3 thallium flux, FluxOR fluorescence; stronger effect = lower value. B-score at 10 µM. 0.84% of 340,000 active;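 active = B-score under library mean minus 4 SD, starting fluorescence ratio at most library mean plus 5 SD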;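 note: more negative B-score means stronger inhibition of thallium flux through KCNK3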
Target sequence (O14649 whole entry, looked up): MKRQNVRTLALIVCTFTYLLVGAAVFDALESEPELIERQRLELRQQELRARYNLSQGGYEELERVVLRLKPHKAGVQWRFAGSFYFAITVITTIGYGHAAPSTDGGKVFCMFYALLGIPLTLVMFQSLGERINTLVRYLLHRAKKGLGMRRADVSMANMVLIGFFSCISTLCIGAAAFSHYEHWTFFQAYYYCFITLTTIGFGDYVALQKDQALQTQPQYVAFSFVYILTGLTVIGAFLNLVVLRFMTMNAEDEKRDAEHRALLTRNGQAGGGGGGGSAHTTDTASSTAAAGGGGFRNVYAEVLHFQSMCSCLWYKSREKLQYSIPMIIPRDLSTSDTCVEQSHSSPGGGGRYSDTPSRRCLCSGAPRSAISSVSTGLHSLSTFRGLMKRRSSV
KCNK3 confirm: human KCNK3 channel inhibition, confirmation assay. shares compounds with KCNK3 inh. CHO-KCNK3 thallium flux, FluxOR fluorescence; 0% buffer, 100% carvedilol maximal block. ratio percent of control, % at 10 µM. 99% of 2,400 active. AID 651638;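 active = ratio percent of control, averaged over triplicates, above buffer control mean plus 5 SD, cut at about 64% in these data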;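 note: ratio is the fluorescence rise from min to max over baseline after thallium stimulus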
KCNK3 uninduced: KCNK3 inhibitor counter-screen hit in non-induced cells; shares compounds with KCNK3 inh; non-induced KCNK3 parental cells, FluxOR thallium flux; stronger effect = lower value; thallium flux ratio (lower = more inhibition) at 10 µM; 40% of 2,400 active; AID 651747;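 active = thallium flux ratio, averaged over three wells, more than 5 SD below the buffer control mean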;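 note: host cells are CHO cells without KCNK3 induction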
Of the large screens only hits and unclear results are named; the others gave an inactive call (follow-up assays come after a bar, where shown). A selection: hits, their analogues and other compounds. The true share with any hit is near 3.7%.

COc1ccccc1CCN1CCCC(CN(C)Cc2ccc(OCCO)cc2)C1 (stereo not drawn)	none
CC1=Nc2ccccc2/C1=C/c1sc(=N)n(-c2nccs2)c1O	KCNQ1 inh 10, KCNK3 inh -10.1 | KCNK3 confirm 174.7 | KCNK3 uninduced 0.0887
Cc1ccc(S(=O)(=O)N(C)c2ccc3ccccc3c2)cc1	KCNK3 inh -9.36 | KCNK3 confirm 121.7 | KCNK3 uninduced 0.126
CC(=O)Cc1nsc(NC(=O)c2ccccc2)n1	none
O=C(Nc1ccccc1Oc1ccccc1)c1ccccc1F	none
C/C(=N\OC(=O)NC1CCCCC1)c1sc(-c2ccccc2)nc1C	KCNK3 inh -11 | KCNK3 confirm 113 | KCNK3 uninduced 0.14
CCOC(=O)c1cnc2ccc(C)cc2c1NCCN1CCOCC1	KCNK3 inh -8.84 | KCNK3 confirm 100.3 | KCNK3 uninduced inactive
O=C(CNC(=O)c1cccc(F)c1)OCCOc1cccc(Cl)c1	KCNK3 inh -8.73 | KCNK3 confirm 103.7 | KCNK3 uninduced inactive
CCCn1c2ccccc2c2cnn(CC(=O)NCCCN3CCCCC3)c(=O)c21	none
O=C(CN1CCN(Cc2ccccc2Cl)C1=O)N1CCCCCC1	none
COC(=O)c1c(NC(=O)CSc2nnnn2-c2ccccc2)sc2c1CCCC2	KCNK3 inh -9.4 | KCNK3 confirm 96 | KCNK3 uninduced inactive
O=C(Nc1ccc(O)c2c(=O)cc(-c3ccccc3Cl)oc12)c1ccccc1Cl	none
CCS(=O)(=O)c1ncc(Cl)c(C(=O)Nc2ccc(S(=O)(=O)N3CCCC(C)C3)cc2)n1 (stereo not drawn)	none
COC(=O)C(Cc1ccc(OC(=O)c2ccc(Cl)cc2)cc1)N1Cc2ccccc2C1=O (stereo not drawn)	none
N#CCC(CNc1ncc(C(F)(F)F)cc1Cl)OC(=O)c1ccc(Cl)cc1Cl (stereo not drawn)	KCNK3 inh -9.53 | KCNK3 confirm 102.0 | KCNK3 uninduced 0.159
COc1ccc2ccccc2c1CN1CCN(C(=O)c2ccco2)CC1	KCNK3 inh -11 | KCNK3 confirm 90 | KCNK3 uninduced inactive
COc1cccc(-c2nc(CS(=O)CC(=O)NCc3ccccc3Cl)c(C)o2)c1 (stereo not drawn)	none
Cc1cc(SCC(=O)N/N=C/c2ccc(O)cc2O)nc2ccccc12	KCNK3 inh -12 | KCNK3 confirm 147 | KCNK3 uninduced 0.1
O=C(NCCc1csc(-c2ccccc2)n1)c1ccc(Br)o1	KCNK3 inh -11.1 | KCNK3 confirm 91.7 | KCNK3 uninduced inactive
CN(CC(=O)NCc1ccco1)S(=O)(=O)c1ccc(F)cc1	none
CC(Oc1ccc(Br)cc1)C(=O)NCC(C)(C)N1CCOCC1 (stereo not drawn)	none
Cc1ccc(NC(=O)C2CCN(S(=O)(=O)c3cc([N+](=O)[O-])ccc3Cl)CC2)nc1	none (no result: KCNK9 inh, Kir21 inh, KCNQ1 act, KCNQ1 inh, hERG protect)
Cc1cnccc1CN(C)Cc1cn(C)nc1-c1ccc(Oc2ccccc2)cc1	KCNK3 inh -10.1 | KCNK3 confirm 118.0 | KCNK3 uninduced 0.155
O=C(NCCC(c1ccccc1)c1ccccc1)c1ccc(Br)o1	KCNK3 inh -9.7 | KCNK3 confirm 114.0 | KCNK3 uninduced inactive
CCSc1nc2ccccc2n1Cc1cccc([N+](=O)[O-])c1	KCNK3 inh -8.75 | KCNK3 confirm 94.7 | KCNK3 uninduced inactive
CCOC(=O)c1sc2nc(C)nc(NCc3ccc(Cl)cc3)c2c1C	KCNK3 inh -11 | KCNK3 confirm 121 | KCNK3 uninduced 0.13
CC(=O)c1c(C)nc2ccc([N+](=O)[O-])cc2c1-c1ccccc1	none
Cc1cccc(OCCCC(=O)N2CCCCCC2)c1C	none
O=C(c1ccc(-c2ccccc2)cc1)N1CCN(c2ccccc2F)CC1	KCNK3 inh -9.2 | KCNK3 confirm 108 | KCNK3 uninduced inactive
O=C(c1c[nH]c(C(=O)C(Cl)(Cl)Cl)c1)c1ccc(F)cc1Cl	KCNQ1 act 8, KCNK3 inh -10.6 | KCNK3 confirm 87.7 | KCNK3 uninduced inactive
Cc1cccc(NC(=S)N2CCN(C(=O)c3ccco3)CC2)c1C	none
CCc1noc(C)c1C(=O)NCCc1ccc(Cl)cc1	none
C/C(=N/NC(=O)CNC(=O)c1cccnc1)c1ccccc1	none
CCN(CC)C(=O)C1CCCN(c2ccc([N+](=O)[O-])cc2/C=N/NC(=O)c2cccc(O)c2)C1 (stereo not drawn)	KCNK3 inh -14.3 | KCNK3 confirm 90.7 | KCNK3 uninduced inactive
Cc1ccc(NC(=O)c2cc(C(C)(C)C)nn2Cc2ccccc2)cc1	KCNK3 inh -16 | KCNK3 confirm 148 | KCNK3 uninduced inactive
CNC[C@H](O)c1cccc(O)c1	none
Cc1cc(N/N=C/c2cccc([N+](=O)[O-])c2)nc(-n2nc(C)cc2C)n1	none
CSCC[C@H](NC(=O)c1ccc(Cl)c(S(=O)(=O)N2CCCC2)c1)c1nc2ccccc2[nH]1	KCNK3 inh -11 | KCNK3 confirm 107 | KCNK3 uninduced inactive
CC(=O)N1c2ccc(S(=O)(=O)N3CCCCC3)cc2CC1C(=O)Nc1cccc(C)c1 (stereo not drawn)	KCNK3 inh -11.2 | KCNK3 confirm 95.0 | KCNK3 uninduced inactive
CC(C(=O)N1CCCC1)N1CCN(S(=O)(=O)c2ccccc2)CC1 (stereo not drawn)	none (no result: KCNK9 inh, Kir21 inh, KCNQ1 act, KCNQ1 inh, hERG protect)
CC(=O)Nc1cccc2ccc(O)cc12	none (no result: KCNK9 inh, Kir21 inh, KCNQ1 act, KCNQ1 inh, hERG protect)
COc1cccc(OC)c1OCCCCc1c(C)n[nH]c1C	none
O=C(Cc1cccs1)NNC(=S)NCc1ccc(Cl)cc1	KCNK9 inh -7.7, KCNK3 inh -11 | KCNK3 confirm 77 | KCNK3 uninduced inactive
CC(Oc1ccccc1F)c1nnc(SCC(=O)N(c2ccccc2)C2CCS(=O)(=O)C2)o1 (stereo not drawn)	none (no result: KCNK9 inh, Kir21 inh, KCNQ1 act, KCNQ1 inh, hERG protect)
COc1cc(NC(=O)CSc2nc(C3CC3)nc3ccccc23)cc(OC)c1	none
CC(=O)Nc1ccc(Oc2cc(C#N)c(C#N)cc2N2CCCCCC2)cc1	KCNK3 inh -13 (no result: KCNK9 inh, Kir21 inh, KCNQ1 act, KCNQ1 inh, hERG protect) | KCNK3 confirm 120.0 | KCNK3 uninduced inactive
Cc1ccsc1CN(C)C(=O)c1ccc(Oc2ccccc2)cc1	KCNK9 inh -7.51, KCNK3 inh -9.92 | KCNK3 confirm 113.3 | KCNK3 uninduced inactive
Cc1ccc(NC(=O)COC(=O)[C@H](C)N2C(=O)C3CC=CCC3C2=O)cc1S(=O)(=O)N(C)C (stereo partly drawn)	none
Cc1ccccc1OCc1nc(-c2ccc(Br)o2)no1	KCNK3 inh -12 | KCNK3 confirm 98 | KCNK3 uninduced inactive
CS(=O)(=O)n1nc(-c2ccc(Cl)cc2)nc1N	none
